Laboratory results published in ChEMBL document CHEMBL5380783, “N-Substituted l-Iminosugars for the Treatment of Sanfilippo Type B Syndrome” (J Med Chem, 2023).
Calls of active or inactive are those of the source. The rule behind the calls is not given here.

Legend:
SK-N-BE(2) [1] = assay: Effect on heparan sulfate changes in human SK-NBE cell membrane at 20 uM incubated for 48 hrs by indirect immunofluorescence staining analysis; assay type: functional, cell-based
Summary of the method: (§1)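 Control and NAGLU-silenced SK-NBE clones grown on coverslips with 20 μM compound for 48 h. Fixed in 3.7% formaldehyde, permeabilized with saponin/BSA buffer, stained with anti-Lamp1 or anti-HS 10E4 for 1 h, then Alexa secondaries. Confocal imaging with 63× objective. Scored as percent cells with enlarged Lamp1 structures or membrane HS, plus mean fluorescence intensity, over 50 random cells from three experiments.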

SK-N-BE(2) [2] = assay: Effect on lysosome size and distribution in human SK-NBE cell clone assessed as at 20 uM incubated for 48 hrs by LAMP1 staining based indirect immunofluorescence assay; assay type: functional; summary of the method: as §1
Fibroblast [3] = assay: Inhibition of heparan sulfate accumulation on cell membrane in MPS-1 patient derived human fibroblast cells at 20 uM incubated for 48 hrs by indirect immunofluorescence staining analysis; assay type: functional, cell-based
Summary of the method: (§2)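 HDFa, MPS IIIA, MPS IIIB and MPS I patient fibroblasts in DMEM, 10% FBS, grown 48 h on coverslips with 20 μM compound. Double immunostained for HS (10E4) and Lamp1 with DAPI, confocal imaging. Mean fluorescence intensity expressed relative to untreated cells (d-enantiomers: percent positive cells), 50 random cells from three experiments.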

SK-N-BE(2) [4] = assay: Inhibition of heparan sulfate accumulation on cell membrane in NAGLU-silenced human SK-NBE cells clone at 20 uM incubated for 48 hrs by indirect immunofluorescence staining analysis; assay type: functional, cell-based; summary of the method: as §1
HeLa [5] = assay: Upregulation of NAGLU protein expression in human HeLa cells at 20 uM incubated for 24 hrs by western blot analysis; assay type: functional, cell-based
IB3-1 [6] = assay: Cytotoxicity against human IB3-1 cells assessed as induction of apoptosis upto 100 uM; assay type: toxicity, cell-based; details: ib3-1, 100 µM
Fibroblast [7] = assay: Inhibition of heparan sulfate accumulation on cell membrane in Sanfilippo-A patient derived human fibroblast cells at 20 uM incubated for 48 hrs by indirect immunofluorescence staining analysis; assay type: functional, cell-based; summary of the method: as §2
IB3-1 [8] = assay: Antiproliferative activity against human IB3-1 cells upto 100 uM; assay type: toxicity, cell-based; details: ib3-1, 100 µM
HeLa [9] = assay: Downregulation of EXT1 protein expression in human HeLa cells at 20 uM incubated for 24 hrs by western blot analysis; assay type: functional, cell-based
Fibroblast [10] = assay: Inhibition of lysosomal defects in MPS-1 patient derived human fibroblast cells assessed as reduction in accumulation of enlarged LAMP1-positive lysosomal structures within the cytoplasm at 20 uM incubated for 48 hrs by LAMP1 staining based indirect immunofluorescence assay; assay type: functional, cell-based; summary of the method: as §2
HaCaT [11] = assay: Antiproliferative activity against human HaCaT cells upto 100 uM; assay type: toxicity, cell-based
SK-N-BE(2) [12] = assay: Inhibition of amyloid beta (1 to 42) accumulation in cytoplasm of NAGLU-silenced human SK-NBE cell clones at 20 uM incubated for 48 hrs by indirect immunofluorescence staining based analysis; assay type: functional
Summary of the method: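 NAGLU-silenced SK-NBE clone on coverslips, exposed to 20 μM compound for 48 h. Cells fixed in formaldehyde, permeabilized with saponin, stained with anti-Aβ1-42 antibody and fluorescent secondary, imaged by confocal microscopy. Cells bearing Aβ1-42-positive structures counted among 50 random cells from three independent experiments; untreated clone as comparator.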

HeLa [13] = assay: Cytotoxicity against human HeLa cells assessed as reduction in cell viability at 20 uM incubated for 48 hrs by trypan blue exclusion method; assay type: functional, cell-based
Summary of the method: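 HeLa cells seeded at 100,000 per well and grown overnight in complete RPMI. Exposed to 20 μM compound in the same medium for 48 h at 37 °C; untreated mock as control. Cells trypsinized, live cells counted by trypan blue exclusion on an automated counter. Means of three independent experiments, each in triplicate, with s.e.m.; Student's t-test, p < 0.05.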

[14] = biological target: T1, Alpha-N-acetylglucosaminidase (Homo sapiens) (UniProt P54802); assay: Inhibition of NAGLU in human HDFa cells using 4-methylumbelliferyl-N-acetyl-alpha-D-glucosaminide as substrate upto 1 mM by fluorescence based analysis; assay type: cell-based
T1 sequence (whole entry): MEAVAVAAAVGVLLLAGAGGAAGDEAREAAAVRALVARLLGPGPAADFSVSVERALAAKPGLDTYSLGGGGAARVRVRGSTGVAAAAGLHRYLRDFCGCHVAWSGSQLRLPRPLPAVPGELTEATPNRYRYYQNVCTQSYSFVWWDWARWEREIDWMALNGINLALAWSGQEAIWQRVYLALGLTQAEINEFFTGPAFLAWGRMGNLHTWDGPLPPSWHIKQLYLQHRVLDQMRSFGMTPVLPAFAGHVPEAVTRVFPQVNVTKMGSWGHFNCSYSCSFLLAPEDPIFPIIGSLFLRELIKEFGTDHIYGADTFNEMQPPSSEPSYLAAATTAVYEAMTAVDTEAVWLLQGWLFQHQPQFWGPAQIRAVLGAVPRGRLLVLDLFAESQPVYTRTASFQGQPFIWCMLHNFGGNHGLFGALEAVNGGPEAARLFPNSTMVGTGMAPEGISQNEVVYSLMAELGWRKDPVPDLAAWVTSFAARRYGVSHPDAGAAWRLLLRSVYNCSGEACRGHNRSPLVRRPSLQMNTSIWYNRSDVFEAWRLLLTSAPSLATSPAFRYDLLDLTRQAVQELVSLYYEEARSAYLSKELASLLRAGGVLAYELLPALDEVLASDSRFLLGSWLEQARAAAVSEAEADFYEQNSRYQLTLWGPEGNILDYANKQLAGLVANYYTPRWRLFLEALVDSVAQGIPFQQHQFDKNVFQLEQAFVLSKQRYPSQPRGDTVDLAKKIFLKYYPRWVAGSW
Summary of the method: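 HDFa fibroblast lysate (freeze–thaw, Lowry protein) incubated 2 h with 4-methylumbelliferyl-N-acetyl-α-D-glucosaminide (2 mM substrate solution) in Na-acetate buffer pH 4.5, compound added to the reaction up to 1 mM. Fluorogenic hydrolysis normalized per mg protein per hour.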

HaCaT [15] = assay: Cytotoxicity against human HaCaT cells assessed as induction of apoptosis upto 100 uM; assay type: toxicity, cell-based
SK-N-BE(2) [16] = assay: Inhibition of lysosomal defects in NAGLU-silenced human SK-NBE cell clones assessed as reduction in accumulation of enlarged LAMP1-positive lysosomal structures within the cytoplasm at 20 uM incubated for 48 hrs by LAMP1 staining based indirect immunofluorescence assay; assay type: functional; summary of the method: as §1
HeLa [17] = assay: Inhibition of heparan sulfate accumulation on cell membrane in human HeLa cells at 20 uM incubated for 48 hrs by indirect immunofluorescence staining analysis; assay type: functional, cell-based
Summary of the method: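 HeLa cells grown 48 h with compound, then immunostained with anti-HS antibody 10E4 to gauge membrane HS.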

Fibroblast [18] = assay: Inhibition of heparan sulfate accumulation on cell membrane in Sanfilippo-B patient derived human fibroblast cells at 20 uM incubated for 48 hrs by indirect immunofluorescence staining analysis; assay type: functional, cell-based; summary of the method: as §2
Fibroblast [19] = assay: Effect on heparan sulfate changes in human fibroblast cells at 20 uM incubated for 48 hrs by indirect immunofluorescence staining analysis; assay type: functional, cell-based; summary of the method: as §2
Fibroblast [20] = assay: Inhibition of lysosomal defects in Sanfilippo-B patient derived human fibroblast cells assessed as reduction in more concentrated lysosomal distribution in the perinuclear region of the cytoplasm at 20 uM incubated for 48 hrs by LAMP1 staining based indirect immunofluorescence assay; assay type: functional, cell-based; summary of the method: as §2

SMILES	Activity (SK-N-BE(2) [1])	Activity (SK-N-BE(2) [2])	inhibition (Fibroblast [3])	inhibition (SK-N-BE(2) [4])	Activity (HeLa [5])	Activity (IB3-1 [6])	inhibition (Fibroblast [7])	Activity (IB3-1 [8])	inhibition (HeLa [9])	inhibition (Fibroblast [10])	Activity (HaCaT [11])	inhibition (SK-N-BE(2) [12])	Activity (HeLa [13])	inhibition [14]	Activity (HaCaT [15])	inhibition (SK-N-BE(2) [16])	inhibition (HeLa [17])	inhibition (Fibroblast [18])	Activity (Fibroblast [19])	inhibition (Fibroblast [20])
Cl.OC[C@H]1[C@H](O)[C@@H](O)[C@H](O)CN1CCCCCOCC12CC3CC(CC(C3)C1)C2	inactive	inactive	inactive	Active	Active	Non-Toxic	Active	Non-Toxic	inactive	inactive	Non-Toxic	Active	Active	inactive	Non-Toxic	Active	Active	Active	inactive	Active
COCCCCCCCCCN1C[C@@H](O)[C@H](O)[C@@H](O)[C@@H]1CO.Cl	inactive	inactive	inactive	Active	Active	Non-Toxic	Active	Non-Toxic	inactive	inactive	Non-Toxic	Active	Active	inactive	Non-Toxic	Active	Active	Active	inactive	Active
Cl.OC[C@@H]1NC[C@@H](O)[C@H](O)[C@H]1O	inactive	inactive	inactive	Active	Active	Non-Toxic	Active	Non-Toxic	Active	inactive	Non-Toxic	Active	Active	inactive	Non-Toxic	Active	Active	Active	inactive	Active
CCCCN1C[C@@H](O)[C@H](O)[C@@H](O)[C@@H]1CO.Cl	inactive	inactive	inactive	Active	Active	Non-Toxic	Active	Non-Toxic	Active	inactive	Non-Toxic	Active	Active	inactive	Non-Toxic	Active	Active	Active	inactive	Active
